Reference: ChEMBL document CHEMBL3045963, “Synthesis of nalidixic acid based hydrazones as novel pesticides” (2010)
≈ marks a conversion by molar mass, not a printed value.

Experiments:
Assay type in all cases: functional
Callosobruchus maculatus = experiment: Insecticidal activity against adult Callosobruchus maculatus assessed as mortality at 0.1% at 27 +/-1 degC after 24 hr by contact based film residue method
How it was run: (§1)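 Lab-reared adults, 2-5 days old, exposed to a dry film: 1 mL of 0.1% compound solution in dichloromethane is swirled in a 90 mm Petri plate and dried 3-5 min. Ten adults per plate are held at 27 ± 1 °C and 70% RH. Mortality is scored at 24 h, with no response to touch counted as dead. Triplicates, solvent control, malathion reference.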

Tribolium castaneum [1] = experiment: Insecticidal activity against adult Tribolium castaneum (red flour beetle) assessed as mortality at 0.1% at 27 +/-1 degC after 24 hr by contact based film residue method; how it was run: as §1
Tribolium castaneum [2] = experiment: Insecticidal activity against adult Tribolium castaneum (red flour beetle) in compound pre-treated green gram grains assessed as mortality at 20 mg/kg after 48 hr by feeding based residue method; conditions: in Vigna radiata
How it was run: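 Green gram grains are treated with compound in dichloromethane (0.6 mg in 5 mL) at 20 mg active ingredient per kg grain (0.002%). Ten adults are released onto 10 g of treated grain in a plastic box. Mortality is recorded after 48 h. Triplicate, solvent-treated control.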

Spodoptera litura [3] = experiment: Insecticidal activity against third-instar larval stage of Spodoptera litura assessed as mortality at 0.1% applied topically on the ventral side of the larvae measured after 24 hr by contact method
How it was run: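 Field-collected larvae are reared in the lab at 27 ± 1 °C and 70% RH. Two microliters of a 0.1% dichloromethane solution is applied to the ventral side. Ten treated larvae are kept per glass bottle and fed fresh castor leaves. Mortality is recorded at 24 h. Triplicate, solvent control.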

Spodoptera litura [4] = experiment: Insecticidal activity against third-instar larval stage of prestarved Spodoptera litura in castor leaf assessed as mortality at 0.1% treated for 2 secs before larval infestation measured after 24 hr by feeding method
How it was run: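 Castor leaf is dipped 2 s in 0.1% compound solution, air-dried, and placed on moist filter paper in 9 cm Petri plates. Larvae starved 4 h beforehand are released singly, one per plate. Thirty replicates per treatment, solvent control. Mortality is scored after 24 h.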

Fusarium oxysporum = experiment: Fungicidal activity against Fusarium oxysporum by poisoned food technique; conditions: read-out: ED50 (the source's name)
Alternaria porri = experiment: Fungicidal activity against Alternaria porri by poisoned food technique; conditions: read-out: ED50 (the source's name)
Rhizoctonia solani = experiment: Fungicidal activity against Rhizoctonia solani by poisoned food technique; conditions: read-out: ED50 (the source's name)
Macrophomina phaseolina = experiment: Fungicidal activity against Rhizoctonia bataticola by poisoned food technique; conditions: read-out: ED50 (the source's name)
Athelia rolfsii = experiment: Fungicidal activity against Athelia rolfsii by poisoned food technique; conditions: Agroathelia rolfsii; read-out: ED50 (the source's name)

In the case of `CCOC(=O)CC(SP(=S)(OC)OC)C(=O)OCC` (configuration not stated) [MALATHION], the mortality (Callosobruchus maculatus) is reported as 100%, the mortality (Tribolium castaneum [1]) is reported as 100% and the mortality at 20 mg/kg (Tribolium castaneum [2]) is reported as 100%.

With `CCn1cc(C(=O)N/N=C/c2ccccc2[N+](=O)[O-])c(=O)c2ccc(C)nc21` the mortality (Callosobruchus maculatus) was 60%, the mortality at 20 mg/kg (Tribolium castaneum [2]) was 20% and the mortality (Spodoptera litura [3]) was 30%. The mortality (Spodoptera litura [4]) was 100%, the EC50 (Fusarium oxysporum) was 169 µg/mL (≈ 445 µM) and the EC50 (Alternaria porri) was 71.3 µg/mL (≈ 188 µM). For the same molecule, the EC50 (Rhizoctonia solani) was 329 µg/mL (≈ 866 µM), the EC50 (Macrophomina phaseolina) was 610 µg/mL (≈ 1610 µM) and the EC50 (Athelia rolfsii) was 655 µg/mL (≈ 1730 µM).
